Experimental findings from PMC5308917 (Science translational medicine, 2017) are described below.

pKd: −log10 of the molar value. Where no end group is shown, it is not given here.

In series [1] the test system is VEGF-induced vascular leakage. Kind of series: VEGF-induced leakage in rabbit eyes. The class given is in vivo, rabbit (Dutch Belted). The essentials: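 A single intravitreous dose of test compound (50 μg) or comparator (500 μg) was given in one eye, with vehicle in the fellow eye. VEGF (10 μg) was injected into both eyes on day 23, VFP done day 30, eyes rescanned without fluorescein day 43, VEGF (10 μg) reinjected both eyes day 53, VFP day 60. For VFP, 15 mg sodium fluorescein was given via ear vein. After 1 h, fluorescence was scanned retina-to-cornea, taking the AUC 5–7 mm in front of the retina.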

Series [2] addresses 5-carboxyfluorescein (5-FAM)-labeled AXT107. Kind of series: fluorescence polarisation. A general note: Fluorescence polarisation rises when a labelled molecule tumbles more slowly, as on binding a larger partner.
A further series concerns the target integrin αvβ3 (Homo sapiens, UniProt P05106+P06756). Kind of series: Fluorescence anisotropy, integrin αvβ3. It is filed as binding. The essentials:
(§1)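 FAM-labelled test compound (10 nM, dissolved in DMSO; final DMSO 0.0005%) mixed with 0–75 nM soluble recombinant heterodimeric integrin in 50 mM tris pH 7.5, 1 mM CaCl2, 1 mM MgCl2, 100 mM NaCl. Incubated on ice at least 30 min to reach equilibrium. Anisotropy read with vertically polarized excitation at 470 nm, detecting vertical and horizontal emission at 540 nm.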

A further series has as its target integrin α5β1 (Homo sapiens, UniProt P05556+P08648). Kind of series: Fluorescence anisotropy, integrin α5β1. The class given is binding. The essentials:
as §1

A short description of series [3]: Fundus photography after intravitreous injection. It is filed as in vivo, rabbit (Dutch Belted). The gist of the method: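 Rabbits anaesthetized with IM ketamine (25 mg/kg) and xylazine (2.5 mg/kg), pupils dilated with 2.5% phenylephrine, conjunctiva cleaned with 5% povidone-iodine. Intravitreous injection of 50 μg test compound (or 500 μg comparator) in one eye and vehicle in the fellow eye. Fundus photographs taken 2 and 30 days after injection.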

Series [4] in a line: Non-GLP safety studies after intravitreous injection. To be noted: independent Clinical Research Organization. It is filed as in vivo, rabbit.
For the next series, the system named is VEGFR2. Kind of series: Proteasomal inhibition by lactacystin and total VEGFR2. The class given is cell-based, human. Conditions: 5 μM lactacystin with varying concentrations of AXT107.

integrin α5β1, sequence (P08648 42-995 limits assumed): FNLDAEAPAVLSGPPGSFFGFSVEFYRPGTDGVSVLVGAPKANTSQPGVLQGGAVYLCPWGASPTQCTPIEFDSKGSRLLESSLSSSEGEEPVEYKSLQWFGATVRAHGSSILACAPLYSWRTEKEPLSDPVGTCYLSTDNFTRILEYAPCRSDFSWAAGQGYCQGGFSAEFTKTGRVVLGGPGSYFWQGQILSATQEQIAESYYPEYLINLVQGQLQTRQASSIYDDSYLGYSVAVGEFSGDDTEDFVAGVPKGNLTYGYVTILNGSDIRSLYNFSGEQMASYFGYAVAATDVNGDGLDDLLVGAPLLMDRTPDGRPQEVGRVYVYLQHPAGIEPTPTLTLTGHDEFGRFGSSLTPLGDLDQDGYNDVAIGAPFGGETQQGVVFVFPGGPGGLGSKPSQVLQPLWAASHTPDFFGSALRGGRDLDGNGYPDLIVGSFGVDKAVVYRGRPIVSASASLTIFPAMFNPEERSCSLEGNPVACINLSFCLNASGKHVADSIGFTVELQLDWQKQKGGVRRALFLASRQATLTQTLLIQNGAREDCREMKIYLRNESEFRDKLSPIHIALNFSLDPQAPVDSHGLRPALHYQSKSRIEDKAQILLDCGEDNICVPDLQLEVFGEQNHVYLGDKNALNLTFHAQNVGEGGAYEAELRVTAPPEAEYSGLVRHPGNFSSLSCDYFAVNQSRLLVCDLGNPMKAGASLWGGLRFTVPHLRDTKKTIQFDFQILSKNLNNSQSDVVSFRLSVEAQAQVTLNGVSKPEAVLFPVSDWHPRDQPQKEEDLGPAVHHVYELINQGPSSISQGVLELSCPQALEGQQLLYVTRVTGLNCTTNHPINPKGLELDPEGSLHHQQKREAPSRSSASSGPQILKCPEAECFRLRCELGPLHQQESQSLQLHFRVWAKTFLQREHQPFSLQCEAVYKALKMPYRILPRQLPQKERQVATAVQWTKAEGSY
integrin α5β1, sequence (P05556 21-728 limits assumed): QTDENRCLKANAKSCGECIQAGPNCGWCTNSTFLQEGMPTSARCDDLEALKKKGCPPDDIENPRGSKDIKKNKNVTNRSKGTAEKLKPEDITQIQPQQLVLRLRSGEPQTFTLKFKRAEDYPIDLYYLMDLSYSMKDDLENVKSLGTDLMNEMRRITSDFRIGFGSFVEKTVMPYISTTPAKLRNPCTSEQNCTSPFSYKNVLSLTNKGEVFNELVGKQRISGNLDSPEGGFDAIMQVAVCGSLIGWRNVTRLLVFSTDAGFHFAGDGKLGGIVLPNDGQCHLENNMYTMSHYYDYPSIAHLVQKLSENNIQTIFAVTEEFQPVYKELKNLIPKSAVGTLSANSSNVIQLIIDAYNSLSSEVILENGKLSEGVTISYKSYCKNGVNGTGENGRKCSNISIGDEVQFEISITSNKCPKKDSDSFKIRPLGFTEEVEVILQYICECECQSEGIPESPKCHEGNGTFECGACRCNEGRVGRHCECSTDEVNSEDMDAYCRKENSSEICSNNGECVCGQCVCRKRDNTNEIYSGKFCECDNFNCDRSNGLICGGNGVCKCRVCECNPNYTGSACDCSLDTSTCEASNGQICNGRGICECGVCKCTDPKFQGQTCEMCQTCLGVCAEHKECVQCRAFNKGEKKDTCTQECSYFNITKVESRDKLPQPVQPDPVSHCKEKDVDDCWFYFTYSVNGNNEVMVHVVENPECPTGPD
integrin αvβ3, sequence (P06756 31-992 limits assumed): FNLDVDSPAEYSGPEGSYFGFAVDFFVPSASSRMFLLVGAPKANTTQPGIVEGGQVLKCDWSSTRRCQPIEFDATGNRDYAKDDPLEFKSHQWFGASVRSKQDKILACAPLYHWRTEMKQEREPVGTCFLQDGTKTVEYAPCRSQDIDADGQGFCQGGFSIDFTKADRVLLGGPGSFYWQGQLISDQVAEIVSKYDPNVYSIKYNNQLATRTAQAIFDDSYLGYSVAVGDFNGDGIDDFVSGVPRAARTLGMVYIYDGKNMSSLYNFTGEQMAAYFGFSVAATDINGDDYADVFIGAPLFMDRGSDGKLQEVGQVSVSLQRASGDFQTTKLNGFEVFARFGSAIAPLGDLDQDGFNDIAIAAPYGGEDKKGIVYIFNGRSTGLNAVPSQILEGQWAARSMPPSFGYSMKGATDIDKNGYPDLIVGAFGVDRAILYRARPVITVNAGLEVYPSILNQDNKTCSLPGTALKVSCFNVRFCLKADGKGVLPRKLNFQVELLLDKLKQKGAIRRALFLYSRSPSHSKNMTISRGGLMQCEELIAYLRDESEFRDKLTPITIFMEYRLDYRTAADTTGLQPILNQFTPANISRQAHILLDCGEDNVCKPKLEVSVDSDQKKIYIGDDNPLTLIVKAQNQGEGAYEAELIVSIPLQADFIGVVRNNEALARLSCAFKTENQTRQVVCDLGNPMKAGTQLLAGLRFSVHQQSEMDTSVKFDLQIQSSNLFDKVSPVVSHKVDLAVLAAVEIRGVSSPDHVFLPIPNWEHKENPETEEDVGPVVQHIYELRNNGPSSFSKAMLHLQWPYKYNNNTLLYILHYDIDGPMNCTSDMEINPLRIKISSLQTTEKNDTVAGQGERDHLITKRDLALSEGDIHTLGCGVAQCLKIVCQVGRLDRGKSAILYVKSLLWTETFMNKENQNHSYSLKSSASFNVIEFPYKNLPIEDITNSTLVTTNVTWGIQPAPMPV
integrin αvβ3, sequence (P05106 27-718 limits assumed): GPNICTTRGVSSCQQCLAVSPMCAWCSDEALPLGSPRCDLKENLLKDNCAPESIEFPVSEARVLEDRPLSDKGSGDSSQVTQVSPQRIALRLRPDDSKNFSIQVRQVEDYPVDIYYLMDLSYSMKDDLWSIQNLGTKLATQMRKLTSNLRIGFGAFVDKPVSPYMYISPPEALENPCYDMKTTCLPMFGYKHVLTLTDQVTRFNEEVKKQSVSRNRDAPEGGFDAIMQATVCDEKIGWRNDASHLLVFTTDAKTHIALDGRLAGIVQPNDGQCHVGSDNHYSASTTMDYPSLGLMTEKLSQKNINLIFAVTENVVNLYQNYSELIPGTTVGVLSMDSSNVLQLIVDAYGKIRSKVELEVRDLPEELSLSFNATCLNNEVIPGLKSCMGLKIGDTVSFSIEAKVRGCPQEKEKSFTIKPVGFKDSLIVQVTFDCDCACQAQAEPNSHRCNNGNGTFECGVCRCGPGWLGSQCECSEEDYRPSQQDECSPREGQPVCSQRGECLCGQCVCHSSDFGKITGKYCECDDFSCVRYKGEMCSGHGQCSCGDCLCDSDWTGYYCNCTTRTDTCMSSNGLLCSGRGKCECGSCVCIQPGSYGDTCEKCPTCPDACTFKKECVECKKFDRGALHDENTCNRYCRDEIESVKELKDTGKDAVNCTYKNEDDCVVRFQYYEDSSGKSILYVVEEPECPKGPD

Take “aflibercept: a VEGF-neutralizing protein, which is standard care for patients with NVAMD”: in series [1] (50 μg of AXT107 or 500 μg of aflibercept, VEGF rechallenge (10 μg) on day 53), the “fluorescein in the mid-vitreous, day 60 (representative VFP scans)” value was “higher levels”. Moreover, in series [1] (50 μg of AXT107 versus 500 μg of aflibercept, P < 0.05), the “leakage remaining at 60 days” value is on record as 100%. Also, the “leakage vs fellow eye controls, day 60 (in words)” value in series [1] (500 μg of aflibercept, VEGF rechallenge (10 μg) on day 53, VFP day 60) is “not significantly reduced”.
As usually defined, the pKd is the negative decadic logarithm of the Kd, by convention in mol/L. High values mean a small Kd, low ones a large Kd. For the molecule “soluble, recombinant αvβ3 heterodimeric integrin (from UniProt P06756 31-1048; P05106 27-718) (complex)”, in series [2], the pKd was 8.89.
Molecule “soluble, recombinant α5β1 heterodimeric integrin (from UniProt P08648 42-1049; P05556 21-728) (complex)” showed a negative-log Kd (pKd) in series [2] of 8.66.
As to LRRFSTAPFAFIDINDVINF [AXT107], at integrin αvβ3, the negative-log Kd (pKd) is 8.89. In addition, the pKd at integrin α5β1 was 8.66. Further, in series [3] (50 μg intravitreous, 30 days after injection), the “gel-like depot in inferior vitreous, persistence” value is on record as “still present in the same location 30 days after injection”. Besides, the “dissipation of gel-like depot” value in series [3] (after intraocular injection, inferior vitreous) is listed as “slowly dissipates over months”. For the same molecule, in series [4], the intraocular pressure result is given as “no increase in intraocular pressure”, the “ocular media in the visual axis” value is “no degradation of the ocular media in the visual axis” and the retinal toxicity result was “no retinal toxicity”.
As for `CC(=O)N[C@@H](CSC(=O)[C@]1([C@@H](O)C(C)C)NC(=O)[C@H](C)[C@@H]1O)C(=O)O` [lactacystin], the “AXT107-induced degradation of VEGFR2” value with VEGFR2 is “reduced AXT107-induced degradation of VEGFR2”.
